Results on 95 compounds are retold here after ChEMBL document CHEMBL4513216, “Probing the Open Global Health Chemical Diversity Library for Multistage-Active Starting Points for Next-Generation Antimalarials” (ACS Infect Dis, 2020).

The data set can be described thus: Toxicity liver stage against HepG2, at 10uM. It counts as cell-based. Also on record: test concentration 10 uM, cell line HepG2-A16-CD81EGFP. The note with it: human, HepG2-A16-CD81EGFP cells; read-out: INHIBITION
The method in brief: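 Uninfected HepG2-A16-CD81EGFP cells, 3 × 10^3 per well, 1536-well, plated on prespotted compound at 10 μM final, parasite-free screening media added to match infected plates; puromycin 10 μM positive, DMSO 0.5% negative; run in parallel with 48 h PbLuc assay at 37 °C, 5% CO2; viability by CellTiter-Glo luminescence, normalized to controls.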
Turning to `Cc1nc(C)n(CC2CCCN2CC(=O)Nc2cc(C)on2)n1` (stereo not given), the cytotoxicity at 10 µM was -2.11%.

For `CC(C)c1ccc(-n2ncc(C(=O)N(C)C3CCN(C)CC3)c2N)cc1`, the cytotoxicity at 10 µM was -6.57%.

In the case of `COc1cc2c(cc1OC)S(=O)(=O)N(Cc1ccccc1C)C2=O`, the cytotoxicity at 10 µM is 10.3%.

Turning to `CS(=O)(=O)NCCNC(=O)c1ccc(OCc2ccccc2)nc1`, the cytotoxicity at 10 µM was determined as 4.43%.

In the case of `COc1ccc(C(=O)N2CCOC3(CNCCOC3)C2)c(OC)n1` (stereo not given), the cytotoxicity at 10 µM was -8.2%.

With `COc1nc(C)ccc1CNC(=O)NC(C)(C)c1ncc(C)s1`, the cytotoxicity at 10 µM stood at 14.7%.

Turning to `CCc1nccn1-c1nccnc1C1CCN(C(=O)COC)CC1`, the cytotoxicity at 10 µM was -19.7%.

Turning to `N[C@H]1CN(C(=O)c2ccc(Cl)cc2O)C[C@@H]1C1CC1`, the cytotoxicity at 10 µM is -44.7%.

Turning to `COc1ccc2nc(CNC(=O)c3cc(C(C)C)no3)[nH]c2c1`, the cytotoxicity at 10 µM is -0.527%.

Consider `Cc1cccnc1CCNC(=O)[C@@]12CNC[C@@H]1CN(S(C)(=O)=O)C2`, for which the cytotoxicity at 10 µM is -0.973%.

For the compound `CCOC1COC2(CCN(Cc3cccnc3OC)CC2)C1` (stereo not given), the cytotoxicity at 10 µM was -2.47%.

With `COCCC(=O)N1CCCC1c1cccc(C)c1C` (stereo not given), the cytotoxicity at 10 µM was determined as 5.79%.

Turning to `Cc1cnn(CCC(=O)N2CCCN(c3cccnn3)CC2)c1`, the cytotoxicity at 10 µM turned out to be 1.47%.

Turning to `Cc1cc(C[S+]([O-])CC(=O)Nc2c(C)cccc2C)no1` (stereo not given), the cytotoxicity at 10 µM was -9.65%.

Consider `CN(Cc1nc2ccccc2[nH]1)C(=O)C(C)(C)n1cc(Cl)cn1`, for which the cytotoxicity at 10 µM came to 6.16%.

With `CCNC(=O)c1ccnc(N2CCCC(COc3ccccc3C)C2)c1` (stereo not given), the cytotoxicity at 10 µM turned out to be 2.08%.

For the compound `COCCN(Cc1cccs1)C(=O)C1CCCN(C(N)=O)C1` (stereo not given), the cytotoxicity at 10 µM amounted to 6.4%.

In the case of `CCn1c(=O)nc(N)c2c(-c3ccc(OC)cc3)csc21`, the cytotoxicity at 10 µM was -32.8%.

On to `CCCc1cc(=O)[nH]c(-c2ccccc2CN(C)CCC(C)C)n1`, for which the cytotoxicity at 10 µM turned out to be 3.53%.

For the compound `COc1ccc(NC2(C(=O)N3CCCn4cncc4C3)CCCC2)cc1`, the cytotoxicity at 10 µM was 10.2%.

In the case of `CC(C(=O)N1CCCN(Cc2cscn2)CC1)N1CCOCC1` (stereo not given), the cytotoxicity at 10 µM was -11.4%.

Turning to `Cc1ccc(C2(CN3CCCC3)CCNCC2)nc1`, the cytotoxicity at 10 µM is -12.8%.

`CC(C)NC(=O)C1CN(C(=O)Cc2ccccc2)CC12CCOCC2` (stereo not given): the cytotoxicity at 10 µM turned out to be 5.31%.

Regarding `O=C(CN1CCCC1Cn1cncn1)NC(C1CC1)C1CC1` (stereo not given), the cytotoxicity at 10 µM is -12.8%.

`Cc1noc(CCCC(=O)NCCc2cc3ccccc3[nH]2)n1`: the cytotoxicity at 10 µM was determined as 1.38%.

On to `NC(=O)CN1CCCN(C(=O)c2ccn(-c3cccc(F)c3)n2)CC1`, for which the cytotoxicity at 10 µM came out at 14.3%.

On to `CNS(=O)(=O)c1c(C)sc2ccccc12`, for which the cytotoxicity at 10 µM was found to be 4.18%.

Take `COc1ccccc1N1CCC(CNCc2cccc(OC)c2OC)C1` (stereo not given): the cytotoxicity at 10 µM was 0.445%.

Take `c1ccc(-c2cc(NCCCC3CCOC3)n3nccc3n2)cc1` (stereo not given): the cytotoxicity at 10 µM was -0.309%.

With `COC1CN(C(=O)C2CC2)CCC(=O)N(C)c2ccccc21` (stereo not given), the cytotoxicity at 10 µM is -8.67%.

With `CN1CCN(Cc2cnc(S(=O)(=O)CC3CC3)n2CC2CCCO2)CC1` (stereo not given), the cytotoxicity at 10 µM was -2.87%.

As to `CC(=O)N1CCC(C(=O)c2cnn(-c3ccccc3)c2N)C1` (stereo not given), the cytotoxicity at 10 µM was determined as 5.54%.

For `CC1(c2ncc(CN3CCN(c4ncccn4)CC3)cn2)CCCCO1` (stereo not given), the cytotoxicity at 10 µM amounted to 1.16%.

Turning to `CC(C)OCCOCC(O)CN(C)C(=O)Nc1ccc(F)cc1Cl` (stereo not given), the cytotoxicity at 10 µM amounted to 10.7%.

`c1ccc(COC[C@H]2CC[C@H]3[C@H](CCN3Cc3cccs3)O2)nc1`: the cytotoxicity at 10 µM was -85%.

As for `Cc1noc(C)c1CN1CC[C@H]2OCC[C@@]2(C(=O)N2CCCC2)C1`, the cytotoxicity at 10 µM was -70.7%.

Consider `CCC(CC)(CC)NC(=O)Nc1nnc(-c2ccccn2)s1`, for which the cytotoxicity at 10 µM was -2.27%.

With `CC1CCCCN1C(=O)Cn1cnc(C#N)n1` (stereo not given), the cytotoxicity at 10 µM was -18.8%.

`Cc1ccnc(NCCNC(=O)C2CC3(CCNCC3)CN2C)c1` (stereo not given): the cytotoxicity at 10 µM stood at 2.69%.

As for `Cc1cc(F)ccc1CNCCn1cccn1`, the cytotoxicity at 10 µM was -10.2%.

For `CCc1nc(C2CCCN2CCCSC)no1` (stereo not given), the cytotoxicity at 10 µM was -6.57%.

For the compound `Cc1noc(C)c1CN1CC[C@H]2C[C@H](c3nccs3)O[C@@H]2C1`, the cytotoxicity at 10 µM is -70.7%.

For the compound `CC(=O)c1cccc(OCc2cc(C(=O)N3CCCCO3)n[nH]2)c1`, the cytotoxicity at 10 µM was determined as 2.19%.

Turning to `CC(CN1CCOCC1)NC(=O)N(C)Cc1ccc(Cl)s1` (stereo not given), the cytotoxicity at 10 µM stood at 7.21%.

As for `CO[C@H]1CCN(Cc2c(C)noc2C)[C@@H]2CN(Cc3ccncc3)C[C@H]12`, the cytotoxicity at 10 µM amounted to 5.59%.

As for `Cc1noc(C)c1CS(=O)(=O)CC(=O)N(C)Cc1cccc(F)c1`, the cytotoxicity at 10 µM was -8.1%.

On to `O=C(O)c1cccc(CN2CCCC(c3ccn[nH]3)C2)c1` (stereo not given), for which the cytotoxicity at 10 µM came out at 3.98%.

As to `c1ccc(OC[C@]23COC[C@H]2CN(Cc2ccoc2)C3)nc1`, the cytotoxicity at 10 µM is -8.63%.

For the compound `CN(CC(N)=O)Cc1cc(Cl)cc2cccnc12`, the cytotoxicity at 10 µM is 6.37%.

Consider `CCS(=O)(=O)N1CCN(CC(F)(F)F)CC1`, for which the cytotoxicity at 10 µM was -1.99%.

Regarding `CNC(=O)c1nc2c(s1)CCN(C(=O)c1ccccc1)CC2`, the cytotoxicity at 10 µM is 11.1%.

Regarding `Cc1cccc(NC(=O)NCCCn2nc3ccccn3c2=O)c1C`, the cytotoxicity at 10 µM was -6.73%.

With `Cc1ccc(N2CCO[C@H]3CN(Cc4ccccn4)C[C@H]32)nn1`, the cytotoxicity at 10 µM was -79.8%.

In the case of `c1cncc(C2CC3(CCN(c4cnccn4)CC3)c3ccccc32)c1` (stereo not given), the cytotoxicity at 10 µM is 11.2%.

Take `CCN(CCNC(=O)Nc1nnc(C)s1)C(=O)OC(C)(C)C`: the cytotoxicity at 10 µM is -9.41%.

Consider `COc1ccnc(N2CCC3(CC2)[C@H](O)C[C@@H]3OCCN(C)C)n1`, for which the cytotoxicity at 10 µM came out at 1.03%.

For the compound `Cc1nc(CN2CCO[C@@H]3CN(Cc4ccccn4)CC[C@@H]3C2)cs1`, the cytotoxicity at 10 µM amounted to 7.02%.

For the compound `Cc1cnn(CCC(=O)N2CCCN(c3nc(C)cs3)CC2)c1`, the cytotoxicity at 10 µM was -4.05%.

Regarding `Cc1cccc(CN2CCC[C@@H]3CN(C(=O)c4ccco4)C[C@@H]32)n1`, the cytotoxicity at 10 µM is -3.49%.

In the case of `Cn1ncc2c1CN(Cc1ccccc1F)CC2COCC1CC1` (stereo not given), the cytotoxicity at 10 µM turned out to be 1.47%.

Turning to `CN1C(=O)C(c2ccccc2)CC12CCN(CCN)CC2` (stereo not given), the cytotoxicity at 10 µM was 8.67%.

For the compound `NC(=O)CN1C(=O)CO[C@H]2CN(Cc3ccccc3)C[C@H]21`, the cytotoxicity at 10 µM was found to be 0.67%.

With `Cc1nc(C)n(CC(=O)N2CCCC(c3nc(C)n4c(C)csc34)C2)n1` (stereo not given), the cytotoxicity at 10 µM amounted to 2.08%.

Consider `Cc1ccoc1C(=O)N1CCc2ccc(=O)n(CCN(C)C)c2CC1`, for which the cytotoxicity at 10 µM amounted to 1.41%.

Take `O=C1C[C@@H]2[C@H](CCN2Cc2ccco2)N1c1ccsc1`: the cytotoxicity at 10 µM turned out to be 8.55%.

On to `CN(C)C(=O)N1CCC2(CC1)CCN(Cc1ccccn1)C2=O`, for which the cytotoxicity at 10 µM came to 2.05%.

`CCn1cc(NC(=O)NC(CO)Cc2c[nH]c3ccccc23)cn1` (stereo not given): the cytotoxicity at 10 µM was -7.03%.

As to `NC(=O)c1cc(NC(=O)N2CCOCC2)ccc1F`, the cytotoxicity at 10 µM is -48.8%.

Regarding `COc1ccccc1N1CCC(CNCc2ccc(C#N)cc2)C1` (stereo not given), the cytotoxicity at 10 µM is -12.1%.

Turning to `C[C@H]1CN(c2ccccn2)C[C@@]12CCN(c1cccnc1)C2=O`, the cytotoxicity at 10 µM is -2.62%.

As to `Cc1cc(NC(=O)NCCc2ccsc2)n(C)n1`, the cytotoxicity at 10 µM amounted to 12.3%.

For the compound `CN(C)CCN(Cc1cccc(C(F)(F)F)c1)C(=O)c1cc[nH]n1`, the cytotoxicity at 10 µM was determined as 1.39%.

As for `c1ccc(CN2CCC(NCCc3ccc4c(c3)CCO4)CC2)nc1`, the cytotoxicity at 10 µM was found to be 3.73%.

In the case of `Cc1nc(Nc2ncc(C)s2)cc(C2CCCN2S(C)(=O)=O)n1` (stereo not given), the cytotoxicity at 10 µM is -37.6%.

As to `O=C1N(Cc2ccc(F)c(F)c2)CCCC12CCN(C1CCCC1)C2` (stereo not given), the cytotoxicity at 10 µM was -2.8%.

For `Cc1ccc(C(NC(=O)CCNC(=O)c2ccoc2)C(F)(F)F)cc1` (stereo not given), the cytotoxicity at 10 µM amounted to 9.49%.

Consider `CNc1ccc(C2CN(c3cc(C)nc(N)n3)CCO2)nc1` (stereo not given), for which the cytotoxicity at 10 µM was determined as 4.72%.

For `O=C(c1ccccc1)N1CC[C@H]2C[C@H](c3nnc(C4CC4)o3)O[C@@H]2C1`, the cytotoxicity at 10 µM was -102%.

As for `Cn1cnnc1CC1CCN(Cc2nn(C)c3cccc(Cl)c23)CC1`, the cytotoxicity at 10 µM is -1.62%.

As to `COCc1cn(C[C@H]2C[C@@H]3CCN2C[C@@H]3C(=O)N2CCOCC2)nn1`, the cytotoxicity at 10 µM was found to be 4.45%.

For `COCC1CN(C(=O)Cc2cccs2)Cc2nnn(C)c21` (stereo not given), the cytotoxicity at 10 µM is 4.99%.

In the case of `Clc1ccc(OCCN2CCN(CCn3cncn3)CC2)cc1`, the cytotoxicity at 10 µM is -17.4%.

Take `O=S1(=O)CCC(c2nnc(-c3cnc4onc(C5CCCC5)c4c3)o2)C1` (stereo not given): the cytotoxicity at 10 µM was 1.84%.

In the case of `O=C(c1cnccn1)N1CCN(Cc2cccnc2)c2ncccc2C1`, the cytotoxicity at 10 µM is -1.52%.

`CO[C@H]1CN(C(=O)c2ccnnc2)[C@@H]2COC[C@H]12`: the cytotoxicity at 10 µM worked out at 2.83%.

Regarding `CSc1cc2c(cc1NC(=O)NCC(=O)N(C)C)OCCO2`, the cytotoxicity at 10 µM was -5.87%.

Regarding `c1ccc(-c2nnc(CN3CCCC(Cn4cncn4)C3)o2)cc1` (stereo not given), the cytotoxicity at 10 µM is -7.51%.

Take `CCC(CC)C(=O)NCc1cnn(CC)c1`: the cytotoxicity at 10 µM is 7.19%.

Consider `CC(=O)N1CC(=O)N(c2cnn(C)c2)CC12CCN(Cc1ccsc1)C2` (stereo not given), for which the cytotoxicity at 10 µM was -17.6%.

In the case of `O=C(c1ccoc1)N1CC[C@H]2C[C@@H](c3nnc(C4CC4)o3)O[C@@H]2C1`, the cytotoxicity at 10 µM was -101%.

Consider `COc1cccc(-c2cc(NCc3cscn3)n(C)n2)c1`, for which the cytotoxicity at 10 µM was 3.69%.

As for `CC(C)c1cc(NC(=O)CN2CCC(C(N)=O)CC2)on1`, the cytotoxicity at 10 µM was -6.37%.

For `N#Cc1cccc(N2CC3(CCN(C(=O)c4cccnc4)C3)CC2=O)c1` (stereo not given), the cytotoxicity at 10 µM is 0.925%.

For `O=C(NCCN1CCCCCC1)c1n[nH]c(=O)c2ccccc12`, the cytotoxicity at 10 µM was -9.86%.

Take `COc1cc(CNc2cc(-c3nncn3C)ccn2)cc(OC)c1OC`: the cytotoxicity at 10 µM is -3.78%.
